Assays:
[1] = system: insulin receptor signaling; experiment: Insulin-induced Akt-S6K signaling in primary hippocampal neurons; assay type: cell-based, mouse; conditions: insulin 1 μg/mL, 20 min
Outline: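 Primary murine hippocampal neurons were pre-treated 20 min with test compound (0.2 µM) or vehicle, then with insulin (1 μg/mL) for 20 min. Cells were lysed in ice-cold RIPA for 30 min and centrifuged. Equal protein was run on SDS-PAGE and blotted to PVDF, blocked in 5% milk/TBS-T, then probed overnight at 4°C with primary antibodies and HRP secondaries. Data are mean ± SD.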

TrkB signaling = conditions: cited from earlier work
[2] = system: primary murine hippocampal neurons; experiment: PSD-95 puncta formation in vitro; assay type: cell-based, mouse; conditions: for effect of inhibitor on the effects of Syn3 (PSD-95 puncta): K252a 200 nM or LY294002 1 μM for 1 hour; for effect of inhibitor on the effects of Syn3 (PSD-95 puncta) / BDNF+Syn3–induced PSD-95 puncta formation with inhibitor: then Syn3 0.2 μM, BDNF 25 ng/mL 24 hours; for BDNF+Syn3–induced PSD-95 puncta formation with inhibitor: K252a 200 nM or LY294002 1 μM, n = 20 neurons
Outline: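 Primary murine hippocampal neurons were pretreated with test compound (0.2 µM) for 20 min, some first with K252a (200 nM) or LY294002 (1 µM) for 1 hour, then given BDNF for 24 hours. Cells were fixed in 4% paraformaldehyde for 15 min and blocked in 0.3% Triton X-100/5% goat serum. Primary antibody ran overnight at 4°C, secondary 2 hours at room temperature. Puncta were counted per 10-µm second-order dendrite 35–45 µm from the soma.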

[3] = system: primary murine hippocampal neurons; experiment: Synaptic density; assay type: cell-based, mouse; conditions: K252a 200 nM or LY294002 1 μM, Syn3 0.2 μM, BDNF 25 ng/mL 24 hours; n = 20 neurons
[4] = system: primary murine hippocampal neurons; experiment: Dendritic spine density; assay type: cell-based, mouse; conditions: K252a 200 nM or LY294002 1 μM, Syn3 0.2 μM, BDNF 25 ng/mL 24 hours; n = 15 neurons
[5] = system: Akt, GSK3α/β, S6K, S6 phosphorylation in primary murine hippocampal neurons; assay type: cell-based, mouse; conditions: K252a 200 nM or LY294002 1 μM for 1 hour, then Syn3 0.2 μM, BDNF 25 ng/mL 20 min; n = 5
[6] = system: patients with conventional, treatment-resistant depression; conditions: single infusion of sub-anesthetic dose; cited from earlier work
[7] = system: autophagy, BDNF-mTOR signaling pathway; conditions: through the BDNF-mTOR signaling pathway; cited from earlier work
[8] = system: C57BL/6J mice, corticosterone model of depression; experiment: Tail suspension test, corticosterone model; assay type: in vivo, mouse; conditions: corticosterone 20 mg/kg s.c. daily for 21 days
Outline: (§1)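 C57BL/6J mice, 4–5 weeks old, equal numbers male and female. Corticosterone emulsified in propylene glycol given s.c. daily between 10:00 and 12:00 for 21 days; controls got vehicle. Test compound then given i.p. (1 or 10 mg/kg; in one series 1 mg/kg with testing 12 hours later, n = 9 per group). Mice acclimated to the testing room for 30 min.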

[9] = system: C57BL/6J mice, corticosterone model of depression; experiment: Sucrose preference test, corticosterone model; assay type: in vivo, mouse; conditions: corticosterone 20 mg/kg s.c. daily for 21 days
Outline: as §1

[10] = system: C57BL/6J mice, corticosterone model of depression; experiment: Forced swim test, corticosterone model; assay type: in vivo, mouse; conditions: corticosterone 20 mg/kg s.c. daily for 21 days
Outline: as §1

[11] = system: platelet-derived growth factor (PDGF) receptor signaling; experiment: PDGF-induced Akt-S6K signaling in primary hippocampal neurons; assay type: cell-based, mouse; conditions: PDGF-BB 25 ng/mL, 20 min
[12] = system: primary murine hippocampal neurons; experiment: Sholl analysis of dendritic complexity/neurite outgrowth; assay type: cell-based, mouse; conditions: BDNF 25 ng/mL, 24h; n = 26 neurons

Molecule: insulin: recombinant insulin
- Akt and S6K phosphorylation [1]: increased Akt and S6K phosphorylation

Molecule: O=c1cc(-c2ccccc2)oc2c(O)c(O)ccc12 [7,8-DHF, 7,8-dihydroxyflavone]
- TrkB signaling and antidepressant responses (TrkB signaling): stimulates TrkB signaling and promotes rapid antidepressant responses

Molecule: COC(=O)[C@@]1(O)C[C@H]2O[C@]1(C)n1c3ccccc3c3c4c(c5c6ccccc6n2c5c31)C(=O)NC4 [K252a]
- effect of inhibitor on the effects of Syn3 (PSD-95 puncta) [2]: blocked the effects of Syn3
- BDNF+Syn3–induced PSD-95 puncta formation with inhibitor [2]: reversed
- effect of Syn3 on synaptic density with inhibitor [3]: blocked the effect of Syn3 on synaptic density
- density of dendritic spines, BDNF + Syn3 with inhibitor [4]: reversed
- BDNF plus Syn3 stimulation of Akt and S6K phosphorylation with inhibitor [5]: blocked

Molecule: CNC1(c2ccccc2Cl)CCCCC1=O (centres unmarked) [ketamine]
- antidepressant effects in patients [6]: produces rapid antidepressant effects in patients with conventional, treatment-resistant depression

Molecule: CN[C@]1(c2ccccc2Cl)CCCCC1=O [esketamine]
- autophagy [7]: acts to inhibit autophagy

Molecule: C[C@]12C[C@H](O)[C@H]3[C@@H](CCC4=CC(=O)CC[C@@]43C)[C@@H]1CC[C@@H]2C(=O)CO [corticosterone]
- immobility time (effect of inducer), tail suspension test [8]: increased immobility time
- sucrose intake (effect of inducer) [9]: decreased sucrose intake
- immobility time (effect of inducer), forced swim test [10]: increased immobility time

Molecule: O=c1cc(N2CCOCC2)oc2c(-c3ccccc3)cccc12 [LY294002]
- effect of inhibitor on the effects of Syn3 (PSD-95 puncta) [2]: blocked the effects of Syn3
- BDNF+Syn3–induced PSD-95 puncta formation with inhibitor [2]: reversed
- effect of Syn3 on synaptic density with inhibitor [3]: blocked the effect of Syn3 on synaptic density
- density of dendritic spines, BDNF + Syn3 with inhibitor [4]: reversed
- BDNF plus Syn3 stimulation of Akt and S6K phosphorylation with inhibitor [5]: blocked

B1: PDGF: recombinant platelet-derived growth factor (protein, UniProt P01127 82-190, looked up)
Platelet-derived growth …: SLGSLTIAEPAMIAECKTRTEVFEISRRLIDRTNANFLVWPPCVEVQRCSGCCNNRNVQCRPTQVQLRPVQVRKIEIVRKKPIFKKATVTLEDHLACKCETVAAARPVT
- Akt and S6K phosphorylation [11]: increased Akt and S6K phosphorylation

B2: brain-derived neurotrophic factor (protein, UniProt P23560 19-247, looked up)
Neurotrophic factor BDNF …: APMKEANIRGQGGLAYPGVRTHGTLESVNGPKAGSRGLTSLADTFEHVIEELLDEDQKVRPNEENNKDADLYTSRVMLSSQVPLEPPLLFLLEEYKNYLDAANMSMRVRRHSDPARRGELSVCDSISEWVTAADKKTAVDMSGGTVTVLEKVPVSKGQLKQYFYETKCNPMGYTKEGCRGIDKRHWNSQCRTTQSYVRALTMDSKKRIGWRFIRIDTSCVCTLTIKRGR
- number of PSD-95 puncta ([2]; BDNF 25 ng/mL, 24h): increased the number of PSD-95 puncta
- dendritic complexity and number of neurite crossings [12]: significantly enhanced dendritic complexity and the number of neurite crossings

— PMC11223518 (Science signaling, 2024)
